Data as given in ChEMBL document CHEMBL3826878, “Design, synthesis, molecular docking and biological evaluation of thiophen-2-iminothiazolidine derivatives for use against Trypanosoma cruzi” (Bioorg Med Chem, 2016).

How the values were obtained:
[1] = target: Cruzipain (Trypanosoma cruzi) (UniProt P25779); assay: Inhibition of Trypanosoma cruzi cruzain at 100 uM using Z-Phe-Arg-aminomethylcoumarin as substrate measured after 5 mins by spectrofluorimetry
In short: (§1)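 Recombinant cruzain (0.5 nM, MMTS-protected, anion-exchange purified) in 0.1 M sodium acetate pH 5.5 with 0.1 mM beta-mercaptoethanol and 2.5 uM Z-FR-AMC, read fluorimetrically over 5 min; activity from initial rate versus DMSO control. Triton X-100 0.01% standard; detergent-sensitivity tests used 0.01% vs 0.1%. Run with and without 10 min pre-incubation; two independent experiments in triplicate; E64 100 uM positive control.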

Trypanosoma cruzi [2] = assay: Antitrypanosomal activity against amastigote stage of Trypanosoma cruzi CA-I/72 infected in mouse C2C12 cells measured after 3 days by DAPI staining-based assay; assay type: functional, organism-based; settings: CA-I/72, C2C12, 72 h
In short: (§2)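 T. cruzi CA-I/72 trypomastigotes harvested from infected C2C12 myocytes 7 days post-infection, mixed with C2C12 cells (1:15 host:parasite), treated immediately with serially diluted compound; 3 days incubation, paraformaldehyde fixation, DAPI staining, automated high-content imaging. Activity normalized to untreated wells and 10 uM benznidazole; host viability as C2C12 count relative to untreated wells.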

[3] = target: Cruzipain (Trypanosoma cruzi) (UniProt P25779); assay: Inhibition of Trypanosoma cruzi cruzain at 6.25 uM using Z-Phe-Arg-aminomethylcoumarin as substrate measured after 5 mins in presence of 0.01% triton by spectrofluorimetry; in short: as §1
[4] = (§3) Cytotoxicity against mouse J774 cells assessed as cell viability at 10 uM measured after 24 hrs by MTT assay; assay type: cell-based; settings: J774 cells, read-out: Activity
In short: (§4)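 J774 macrophages seeded in RPMI-1640 with 10% FBS for 16 hours, exposed 24 h at 37 °C to compound (10–100 umol/L range) in 0.01% DMSO vehicle; MTT (5 mg/mL) 4 h, formazan dissolved in DMSO, absorbance 540 nm. Viability as percent of untreated cells; three wells per treatment.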

Trypanosoma cruzi [5] = assay: Antitrypanosomal activity against trypomastigote stage of Trypanosoma cruzi Y at 25 uM measured after 24 hrs using propidium iodide by neubauer chamber method relative to control; assay type: functional
In short: (§5)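 Y strain trypomastigotes from LLC-MK2 culture supernatant, 4.0 × 10^5 per well, exposed to five compound concentrations (DMSO solutions) for 24 h at 37 °C, 5% CO2; propidium iodide 400 ng/mL for 5 min, then viable motile parasites counted in a Neubauer chamber. Percent inhibition versus untreated cultures.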

Cruzipain = Cruzipain (Trypanosoma cruzi, UniProt P25779); assay: Inhibition of Trypanosoma cruzi cruzain using Z-Phe-Arg-aminomethylcoumarin as substrate measured after 5 mins by spectrofluorimetry
Cruzipain, sequence (P25779 whole entry): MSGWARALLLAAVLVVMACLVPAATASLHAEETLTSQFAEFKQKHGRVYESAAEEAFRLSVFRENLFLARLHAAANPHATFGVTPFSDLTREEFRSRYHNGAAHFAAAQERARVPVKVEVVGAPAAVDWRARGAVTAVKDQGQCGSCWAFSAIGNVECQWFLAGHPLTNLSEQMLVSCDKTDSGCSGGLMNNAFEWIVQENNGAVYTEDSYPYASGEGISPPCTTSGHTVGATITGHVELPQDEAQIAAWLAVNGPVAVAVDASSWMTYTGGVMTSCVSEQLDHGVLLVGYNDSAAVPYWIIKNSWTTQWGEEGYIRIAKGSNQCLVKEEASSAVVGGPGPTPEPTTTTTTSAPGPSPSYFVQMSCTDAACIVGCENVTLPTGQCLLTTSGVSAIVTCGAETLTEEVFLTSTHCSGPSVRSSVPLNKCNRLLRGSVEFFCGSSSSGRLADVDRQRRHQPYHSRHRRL
In short: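 IC50 for cruzain: 10 min enzyme–compound pre-incubation, then 0.5 nM cruzain with 2.5 uM Z-FR-AMC in 0.1 M sodium acetate pH 5.5, 0.1 mM beta-mercaptoethanol, 0.01% Triton X-100, fluorescence over 5 min; at least nine compound concentrations in triplicate, two independent experiments, curves fitted for IC50.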

Trypanosoma cruzi [6] = assay: Antitrypanosomal activity against amastigote stage of Trypanosoma cruzi CA-I/72 infected in mouse C2C12 cells at 10 uM measured after 3 days by DAPI staining-based assay relative to control; assay type: functional; settings: CA-I/72, C2C12, 72 h; in short: as §2
[7] = target: Cruzipain (Trypanosoma cruzi) (UniProt P25779); assay: Inhibition of Trypanosoma cruzi cruzain at 6.25 uM using Z-Phe-Arg-aminomethylcoumarin as substrate measured after 5 mins in presence of 0.1% triton by spectrofluorimetry; in short: as §1
[8] = target: Cruzipain (Trypanosoma cruzi) (UniProt P25779); assay: Inhibition of Trypanosoma cruzi cruzain at 100 uM pre-incubated for 10 mins followed by addition of Z-Phe-Arg-aminomethylcoumarin as substrate measured after 5 mins by spectrofluorimetry; in short: as §1
[9] = target: Cruzipain (Trypanosoma cruzi) (UniProt P25779); assay: Inhibition of Trypanosoma cruzi cruzain at 100 uM using Z-Phe-Arg-aminomethylcoumarin as substrate measured after 5 mins in presence of 0.01% triton by spectrofluorimetry; in short: as §1
[10] = target: Cruzipain (Trypanosoma cruzi) (UniProt P25779); assay: Inhibition of Trypanosoma cruzi cruzain at 100 uM using Z-Phe-Arg-aminomethylcoumarin as substrate measured after 5 mins in presence of 0.1% triton by spectrofluorimetry; in short: as §1
[11] = target: Cruzipain (Trypanosoma cruzi) (UniProt P25779); assay: Inhibition of Trypanosoma cruzi cruzain at 50 uM using Z-Phe-Arg-aminomethylcoumarin as substrate measured after 5 mins in presence of BSA by spectrofluorimetry
In short: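 Cruzain aggregation test: compound pre-incubated with 2 mg/mL BSA, then cruzain (0.5 nM) activity on 2.5 uM Z-FR-AMC in 0.1 M sodium acetate pH 5.5, 0.1 mM beta-mercaptoethanol, 0.01% Triton X-100, monitored 5 min by fluorescence; inhibition from initial rate against DMSO control.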

[12] = target: Cruzipain (Trypanosoma cruzi) (UniProt P25779); assay: Inhibition of Trypanosoma cruzi cruzain at 50 uM using Z-Phe-Arg-aminomethylcoumarin as substrate measured after 5 mins by spectrofluorimetry; in short: as §1
[13] = target: Cruzipain (Trypanosoma cruzi) (UniProt P25779); assay: Inhibition of Trypanosoma cruzi cruzain at 50 uM using Z-Phe-Arg-aminomethylcoumarin as substrate measured after 5 mins in presence of 0.01% triton by spectrofluorimetry; in short: as §1
[14] = target: Cruzipain (Trypanosoma cruzi) (UniProt P25779); assay: Inhibition of Trypanosoma cruzi cruzain at 50 uM using Z-Phe-Arg-aminomethylcoumarin as substrate measured after 5 mins in presence of 0.1% triton by spectrofluorimetry; in short: as §1
[15] = target: Cruzipain (Trypanosoma cruzi) (UniProt P25779); assay: Inhibition of Trypanosoma cruzi cruzain at 50 uM pre-incubated for 10 mins followed by addition of Z-Phe-Arg-aminomethylcoumarin as substrate measured after 5 mins by spectrofluorimetry; in short: as §1
J774 = assay: as §3; assay type: cell-based; settings: j774, 24 h, 10 µM; in short: as §4
[16] = target: Cruzipain (Trypanosoma cruzi) (UniProt P25779); assay: Inhibition of Trypanosoma cruzi cruzain at 25 uM pre-incubated for 10 mins followed by addition of Z-Phe-Arg-aminomethylcoumarin as substrate measured after 5 mins by spectrofluorimetry; in short: as §1
[17] = target: Cruzipain (Trypanosoma cruzi) (UniProt P25779); assay: Inhibition of Trypanosoma cruzi cruzain at 25 uM using Z-Phe-Arg-aminomethylcoumarin as substrate measured after 5 mins by spectrofluorimetry; in short: as §1
Trypanosoma cruzi [18] = assay: Antitrypanosomal activity against trypomastigote stage of Trypanosoma cruzi Y measured after 24 hrs using propidium iodide by neubauer chamber method; assay type: functional, organism-based; in short: as §5

Cruzipain (Trypanosoma cruzi), sequence (P25779 123-467 limits assumed): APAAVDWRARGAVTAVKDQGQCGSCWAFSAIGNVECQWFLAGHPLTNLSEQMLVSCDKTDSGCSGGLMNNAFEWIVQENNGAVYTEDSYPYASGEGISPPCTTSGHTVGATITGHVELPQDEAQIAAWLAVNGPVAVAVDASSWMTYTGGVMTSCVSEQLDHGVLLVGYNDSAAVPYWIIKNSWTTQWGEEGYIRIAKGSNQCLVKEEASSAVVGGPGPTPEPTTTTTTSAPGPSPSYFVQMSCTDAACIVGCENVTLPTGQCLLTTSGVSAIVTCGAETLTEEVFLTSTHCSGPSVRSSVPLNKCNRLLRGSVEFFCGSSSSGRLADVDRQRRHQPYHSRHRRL

| SMILES | inhibition [1] [%] | inhibition at 25 µM (Trypanosoma cruzi [5]) [%] | inhibition at 10 µM (Trypanosoma cruzi [6]) [%] | inhibition [8] [%] | further results |
| --- | --- | --- | --- | --- | --- |
| C=CCn1c(-c2ccccc2)cs/c1=N\c1sc2c(c1C(=O)OCC)CCCC2 | 87 | 5.1 | 53.1 | 97 | IC50 (Trypanosoma cruzi [2]): 9.7 µM; inhibition [3]: 62%; viability at 24 h, 10 µM [4]: > 50%; IC50 (Cruzipain): 2.4 µM; inhibition [7]: 55% |
| C=CCN1C(=O)C(C(=O)OCC)S/C1=N\c1sc2c(c1C(=O)OCC)CCCC2 (stereo not given) | 18 | 16.7 | 30 | 59 |  |
| O=C(Cn1ccnc1[N+](=O)[O-])NCc1ccccc1 [BENZNIDAZOLE] |  | 100 | 94.5 |  | IC50 (Trypanosoma cruzi [2]): 1.17 µM |
| CCOC(=O)c1c(/N=C2\SC(CC(=O)O)C(=O)N2c2ccccc2)sc2c1CCCC2 (stereo not given) | 66 | 6.4 | 37.4 | 86 | inhibition [9]: 5.4%; inhibition [10]: 18%; IC50 (Cruzipain): 121 µM |
| C=CCn1c(-c2ccccc2)cs/c1=N\c1sc2c(c1C(=O)OC(C)C)CCCC2 | 29 | 6.1 | 36 | 67 |  |
| C=CCn1c(C)c(C(=O)OCC)s/c1=N\c1sc2c(c1C(=O)OCC)CCCC2 | 34 | 7.1 | 18.3 | 82 | inhibition [9]: 33%; inhibition [10]: 29%; IC50 (Cruzipain): 85 µM |
| C=CCN1C(=O)C(CC(=O)O)S/C1=N\c1sc2c(c1C(=O)OCC)CCCC2 (stereo not given) | 64 | 5.1 | 13.8 | 89 | inhibition [11]: 42%; inhibition [12]: 50%; IC50 (Cruzipain): 50 µM; inhibition [13]: 47%; inhibition [14]: 44% |
| C=CCNC(=S)Nc1sc2c(c1C(=O)OCC)CCCC2 | 29 | 11.9 | 11.9 | 41 |  |
| C=CCN1C(=O)C(CC(=O)O)S/C1=N\c1sc2c(c1C(=O)OC(C)C)CCCC2 (stereo not given) | 52 | 7.7 | 47.2 | 80 | inhibition [9]: 53%; inhibition [10]: 52.7%; IC50 (Cruzipain): 111 µM |
| C=CCN1C(=O)CS/C1=N\c1sc2c(c1C(=O)OCC)CCCC2 | 23 | 4.5 | 17 | 40 |  |
| CCOC(=O)c1c(/N=C2\SCC(=O)N2c2ccccc2)sc2c1CCCC2 | 0 | 3.2 | 20.1 | 17 |  |
| CCOC(=O)c1c(/N=c2\scc(-c3ccccc3)n2-c2ccccc2)sc2c1CCCC2 |  | 5.8 | 23.6 |  | inhibition [12]: 16%; inhibition [15]: 40% |
| CC(C)OC(=O)c1c(/N=C2\SCC(=O)N2c2ccccc2)sc2c1CCCC2 | 33 | 27 | 39.4 | 72 | IC50 (Trypanosoma cruzi [2]): 6.96 µM; Activity (J774): Toxic |
| CCOC(=O)c1c(/N=C2\SC(C(=O)OCC)C(=O)N2c2ccccc2)sc2c1CCCC2 (stereo not given) | 46 | 9 | 0.43 | 66 |  |
| CCOC(=O)c1c(NC(=S)Nc2ccccc2)sc2c1CCCC2 | 12 | 1.6 | 47 | 4 |  |
| C=CCn1c(C)c(C(=O)OCC)s/c1=N\c1sc2c(c1C(=O)OC(C)C)CCCC2 |  | 6.7 | 39.2 |  | inhibition [16]: 71%; inhibition [17]: 38% |
| CC(C)OC(=O)c1c(/N=C2\SC(CC(=O)O)C(=O)N2c2ccccc2)sc2c1CCCC2 (stereo not given) | 32 | 6.4 | 43.5 | 77 |  |
| C=CCNC(=S)Nc1sc2c(c1C(=O)OC(C)C)CCCC2 | 29 | 15.1 | 37.8 | 34 |  |
| C=CCN1C(=O)CS/C1=N\c1sc2c(c1C(=O)OC(C)C)CCCC2 | 45 | 84.1 | 4.03 | 70 | IC50 (Trypanosoma cruzi [18]): 10.3 µM |
| CC(C)OC(=O)c1c(NC(=S)Nc2ccccc2)sc2c1CCCC2 | 43 | 5.8 | 59.6 | 74 | IC50 (Trypanosoma cruzi [2]): 8.78 µM; viability at 24 h, 10 µM [4]: > 50% |
| CC(C)OC(=O)c1c(/N=c2\scc(-c3ccccc3)n2-c2ccccc2)sc2c1CCCC2 | 13 | 4.5 | 59.5 | 25 | IC50 (Trypanosoma cruzi [2]): 6.03 µM; viability at 24 h, 10 µM [4]: > 50% |
| CC(C)C[C@H](NC(=O)[C@H]1O[C@@H]1C(=O)O)C(=O)NCCCCN=C(N)N [E-64] |  |  |  |  | IC50 (Cruzipain): 0.4 µM |
